What is called MIC is the least concentration at which growth counts as inhibited.

The source made the active and inactive calls. The rule behind the calls is not given here.

The results in this text go back to ChEMBL document CHEMBL4699571, “Synthesis of Natural and Unnatural Quinolones Inhibiting the Growth and Motility of Bacteria” (2020).

The subject of test [1] is Pseudomonas aeruginosa. The test can be described thus: Antimicrobial activity against Pseudomonas aeruginosa ATCC 15692 assessed as reduction in microbial growth at 1.1 to 33.4 ug/ml after 24 hrs by broth microdilution method. It counts as functional, organism-based. The settings on record: dose microg/ml 1.1-33.4, time 24.0 hrs. In a few lines:
(§1)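 P. aeruginosa growth-inhibition assay in broth. Each compound was tested at final concentrations of 1.1, 2.1, 4.2, 8.4, 16.7 and 33.4 μg/mL. The read-out is the extent of growth inhibition at each concentration.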
Background: Dilution methods test growth across graded concentrations, often in twofold steps.

Test [2] deals with Bacillus spizizenii. The test can be described thus: Inhibition of swarming motility of Bacillus subtilis subsp. spizizenii ATCC 6633 at 10 uM after 24 hrs. Type of test: functional, organism-based.
Test [3] concerns Pseudomonas aeruginosa. The test can be described thus: Antimicrobial activity against Pseudomonas aeruginosa ATCC 15692 assessed as zone of inhibition at 2 mg/ml after 24 hrs by agar well diffusion method. It counts as functional. Conditions: for zone of inhibition at 2000 µg/mL: read-out: DIZ. In a few lines:
(§2)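 Preliminary agar well-diffusion screen run against a panel of eight Gram-positive and Gram-negative test microbes.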

The next test deals with Staphylococcus aureus. The test can be described thus: Antimicrobial activity against Staphylococcus aureus ATCC 12600 assessed as zone of inhibition at 2 mg/ml after 24 hrs by agar well diffusion method. Type of test: functional. Conditions: for zone of inhibition at 2000 µg/mL: read-out: DIZ. The procedure, abridged:
as §2
(Agar diffusion results depend on both activity and mobility in agar.)

For test [4], the system named is Staphylococcus epidermidis. The test can be described thus: Antimicrobial activity against Staphylococcus epidermidis ATCC 14990 assessed as zone of inhibition at 2 mg/ml after 24 hrs by agar well diffusion method. Type of test: functional. The settings on record: for zone of inhibition at 2000 µg/mL: read-out: DIZ. In a few lines:
as §2

Test [5] deals with Bacillus spizizenii. Briefly: Antimicrobial activity against Bacillus subtilis subsp. spizizenii ATCC 6633 assessed as zone of inhibition at 2 mg/ml after 24 hrs by agar well diffusion method. It counts as functional. Conditions: for zone of inhibition at 2000 µg/mL: read-out: DIZ. The procedure, abridged: as §2
In test [6] the test system is Pseudomonas aeruginosa. The test can be described thus: Antimicrobial activity against Pseudomonas aeruginosa ATCC 15692 assessed as reduction in microbial growth at 0.25 times of MIC concentration after 2 to 24 hrs by time kill assay. Type of test: functional, organism-based. Conditions: time 2.0 hrs. The procedure, abridged: (§3)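 Time-kill study against P. aeruginosa with compound at 1/4 MIC, MIC and 4 × MIC. Viable counts were followed as log CFU over a 24 h period, with sampling from 2 h onward. Ciprofloxacin served as the positive control.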

Test [7] relates to Pseudomonas aeruginosa. Briefly: Antimicrobial activity against Pseudomonas aeruginosa ATCC 15692 assessed as reduction in microbial growth at 4 times of MIC concentration after 24 hrs by time kill assay. It counts as functional, organism-based. In a few lines: as §3
The subject of test [8] is Pseudomonas aeruginosa. The test can be described thus: Antimicrobial activity against Pseudomonas aeruginosa ATCC 15692 assessed as reduction in microbial growth after 24 hrs by broth microdilution method. Type of test: functional. The procedure, abridged: as §1
The subject of test [9] is Pseudomonas aeruginosa. Briefly: Antimicrobial activity against Pseudomonas aeruginosa ATCC 15692 assessed as reduction in microbial growth at 2.1 to 33.4 ug/ml after 24 hrs by broth microdilution method relative to control. Type of test: functional. Conditions: dose microg/ml 2.1-33.4. In a few lines:
as §1

The test system of test [10] is Pseudomonas aeruginosa. The test can be described thus: Antimicrobial activity against Pseudomonas aeruginosa ATCC 15692 assessed as reduction in microbial growth at MIC concentration after 10 hrs by time kill assay. Type of test: functional, organism-based. In a few lines:
as §3

For the compound `CCSC(SCC)c1c(C)c2ccccc2[nH]c1=O`, the result in the test with Pseudomonas aeruginosa [1] was inactive. The “swarming motility inhibition (active/not active)” value in the test with Bacillus spizizenii [2] is “inactive”.
With `CS/C=C\c1cc(=O)c2ccccc2[nH]1`, the “swarming motility inhibition (active/not active)” value in the test on Bacillus spizizenii [2] is “inactive”.
On to `CCCC/C=C/Cc1cc(=O)c2ccccc2n1C`, for which the “swarming motility inhibition (active/not active)” value with Bacillus spizizenii [2] was “Active”.
For `O=C(O)c1cn(C2CC2)c2cc(N3CCNCC3)c(F)cc2c1=O` [CIPROFLOXACIN], in the test with Pseudomonas aeruginosa [3], the zone of inhibition at 2000 µg/mL was 35 mm.
On to `CS/C=C/c1cc(=O)c2ccccc2[nH]1`, for which the outcome with Pseudomonas aeruginosa [1] was inactive. The “diameter of the inhibition zone (DIZ)” value (in the test on Staphylococcus aureus; in the test with Pseudomonas aeruginosa [3]; in test [4]) was “inactive” each time. The “swarming motility inhibition (active/not active)” value in the test on Bacillus spizizenii [2] is “inactive”. Further, the zone of inhibition at 2000 µg/mL with Bacillus spizizenii [5] came out at 23 mm.
As for `CCOC(OCC)c1c(C)c2ccccc2[nH]c1=O`, in the test on Bacillus spizizenii [2], the “swarming motility inhibition (active/not active)” value is “inactive”.
As for `CSCc1c(C)c2ccccc2[nH]c1=O`, the “swarming motility inhibition (active/not active)” value in the test on Bacillus spizizenii [2] was “Active”.
Same read-out and setting: the entry for `CO/C=C/c1cc(=O)c2ccccc2[nH]1` is “inactive”.
For the compound `CC1(C)S[C@@H]2[C@H](NC(=O)[C@H](N)c3ccccc3)C(=O)N2[C@H]1C(=O)O` [AMPICILLIN], the zone of inhibition at 2000 µg/mL with Staphylococcus aureus was 39 mm; in [4], 29 mm.
Turning to `COCc1c(C)c2ccccc2[nH]c1=O`, the “swarming motility inhibition (active/not active)” value in the test on Bacillus spizizenii [2] was “Active”.
With `CCCC/C=C/Cc1cc(=O)c2ccccc2[nH]1`, the result in the test with Pseudomonas aeruginosa [1], with Pseudomonas aeruginosa [6], in the test with Pseudomonas aeruginosa [7] and with Pseudomonas aeruginosa [10] was Active. The zone of inhibition at 2000 µg/mL in the test on Staphylococcus aureus was 9 mm; in the test on Pseudomonas aeruginosa [3], 35 mm; in test [4], 24 mm; with Bacillus spizizenii [5] it was 9 mm. Also, in the test on Bacillus spizizenii [2], the “swarming motility inhibition (active/not active)” value is “Active”. In addition, the MIC with Pseudomonas aeruginosa [8] stood at 33 µg/mL. Further, the “inhibition (INH)” value with Pseudomonas aeruginosa [9] came out at 37%.
For the compound `CCSCc1c(C)c2ccccc2[nH]c1=O`, the “swarming motility inhibition (active/not active)” value with Bacillus spizizenii [2] is “Active”.
Turning to `O=c1cc(Cc2ccccc2)[nH]c2ccccc12`, the outcome in the test on Pseudomonas aeruginosa [1] was inactive. Moreover, the “swarming motility inhibition (active/not active)” value with Bacillus spizizenii [2] is “Active”.
For the compound `COC(OC)c1c(C)c2ccccc2[nH]c1=O`, in the test with Bacillus spizizenii [2], the “swarming motility inhibition (active/not active)” value was “inactive”.
On to `Cn1c(Cc2ccccc2)cc(=O)c2ccccc21`, for which the result with Pseudomonas aeruginosa [1] was inactive. Besides, in the test with Bacillus spizizenii [2], the “swarming motility inhibition (active/not active)” value was “inactive”.
As for `CN[C@H](CC(C)C)C(=O)N[C@H]1C(=O)N[C@@H](CC(N)=O)C(=O)N[C@H]2C(=O)N[C@H]3C(=O)N[C@H](C(=O)N[C@H](C(=O)O)c4cc(O)cc(O)c4-c4cc3ccc4O)[C@H](O)c3ccc(c(Cl)c3)Oc3cc2cc(c3O[C@@H]2O[C@H](CO)[C@@H](O)[C@H](O)[C@H]2O[C@H]2C[C@](C)(N)[C@H](O)[C@H](C)O2)Oc2ccc(cc2Cl)[C@H]1O` [VANCOMYCIN], in the test with Bacillus spizizenii [5], the zone of inhibition at 2000 µg/mL came out at 19 mm.
With `CCO/C=C/c1cc(=O)c2ccccc2[nH]1`, the “swarming motility inhibition (active/not active)” value in the test with Bacillus spizizenii [2] was “inactive”.
`CCS/C=C/c1cc(=O)c2ccccc2[nH]1`: the result in the test with Pseudomonas aeruginosa [1] was inactive. For the same compound, in the test on Staphylococcus aureus, the zone of inhibition at 2000 µg/mL came to 13 mm. Moreover, the “diameter of the inhibition zone (DIZ)” value (with Pseudomonas aeruginosa [3]; in test [4]; in the test on Bacillus spizizenii [5]) was “inactive” throughout. Also, in the test with Bacillus spizizenii [2], the “swarming motility inhibition (active/not active)” value is “inactive”.
For `CSc1ccc(Cc2cc(=O)c3ccccc3n2C)cc1`, the result in the test with Pseudomonas aeruginosa [1] was inactive. The “diameter of the inhibition zone (DIZ)” value (with Staphylococcus aureus; in test [4]; in the test with Bacillus spizizenii [5]) was “inactive” each time. Also, the zone of inhibition at 2000 µg/mL in the test on Pseudomonas aeruginosa [3] was determined as 36 mm. Besides, the “swarming motility inhibition (active/not active)” value in the test with Bacillus spizizenii [2] is “Active”.
On to `Cc1c(CN(C)C)c(=O)[nH]c2ccccc12`, for which the “swarming motility inhibition (active/not active)” value in the test on Bacillus spizizenii [2] was “Active”.
For `CSC(SC)c1c(C)c2ccccc2[nH]c1=O`, in the test with Pseudomonas aeruginosa [1], the result was inactive. Moreover, in the test on Bacillus spizizenii [2], the “swarming motility inhibition (active/not active)” value was “inactive”.
Turning to `CSc1ccc(Cc2cc(=O)c3ccccc3[nH]2)cc1`, the outcome in the test with Pseudomonas aeruginosa [1] was inactive. For the same compound, the “diameter of the inhibition zone (DIZ)” value (in the test on Staphylococcus aureus; in [4]; in the test with Bacillus spizizenii [5]) was “inactive” throughout. Also, the zone of inhibition at 2000 µg/mL in the test with Pseudomonas aeruginosa [3] worked out at 29 mm. For the same compound, in the test on Bacillus spizizenii [2], the “swarming motility inhibition (active/not active)” value is “Active”.
